Experimental data of several laboratories.
Protocols differ between the studies behind these lines.
Target: Protein kinase C iota type (PRKCI, Homo sapiens, UniProt P41743)
One construct used (P41743 1-596): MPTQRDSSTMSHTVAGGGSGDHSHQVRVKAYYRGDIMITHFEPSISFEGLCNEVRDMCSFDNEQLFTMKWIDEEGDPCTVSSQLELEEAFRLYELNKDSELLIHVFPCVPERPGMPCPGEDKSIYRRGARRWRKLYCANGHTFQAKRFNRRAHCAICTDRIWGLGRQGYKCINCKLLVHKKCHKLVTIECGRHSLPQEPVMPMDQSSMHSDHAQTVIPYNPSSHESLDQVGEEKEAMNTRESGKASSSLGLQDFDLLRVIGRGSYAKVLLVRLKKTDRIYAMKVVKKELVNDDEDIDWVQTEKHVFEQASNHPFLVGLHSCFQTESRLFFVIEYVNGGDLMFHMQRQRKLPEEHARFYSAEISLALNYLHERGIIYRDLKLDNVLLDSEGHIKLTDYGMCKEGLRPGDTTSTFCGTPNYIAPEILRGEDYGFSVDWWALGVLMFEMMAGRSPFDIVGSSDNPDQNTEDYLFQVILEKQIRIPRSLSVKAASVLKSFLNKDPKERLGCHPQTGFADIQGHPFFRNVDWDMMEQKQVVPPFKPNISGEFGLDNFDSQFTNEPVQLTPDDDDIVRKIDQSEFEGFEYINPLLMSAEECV

Cn1cncc1[C@](O)(COc1ccc(C#N)cc1-c1ccc(OC(F)(F)F)cc1)c1ccc(C#N)cc1  remaining binding (cell-free assay; competition with immobilised ligand; 1 µM): 100%
Cn1cc(-c2cc(F)cc(N3CCn4c(cc5c4CCCC5)C3=O)c2CO)cc(Nc2ccc(N3CCN(C4COC4)CC3)cn2)c1=O  inhibition (enzyme activity; inhibitor; 0.1 µM): -3%
COc1cc(Nc2ncc(F)c(Nc3ccc4c(n3)NC(=O)C(C)(C)O4)n2)cc(OC)c1OC  inhibition (binding; 10 µM): 35%
COc1ncccc1-c1cnn2ccc(N3CCN(C(=O)OC(C)C)CC3)nc12  remaining binding (binding; competition with immobilised ligand; 1 µM): 90%
O=c1[nH]c2ccccc2n1C1CCN(Cc2ccc(-c3[nH]c4cc5ncnc5cc4nc3-c3ccccc3)cc2)CC1  remaining signal (cell-free assay; 0.5 µM): 97%
COCc1c(-c2cc3cc(C)cc(OC)c3s2)c2c(N)ncnn2c1CN1CCNC(=O)C1  inhibition (cell-free assay; competition with immobilised ligand; 1 µM): 80%
CC(C)(C)c1cc(C=C(C#N)C#N)cc(Br)c1O  remaining activity (enzyme activity; inhibitor; 0.5 µM): 100%
Cn1cc(-c2cccc(N3CCc4c(sc5c4CC(C)(C)C5)C3=O)c2CO)cc(Nc2ccncn2)c1=O  inhibition (enzyme activity; inhibitor; 1 µM): 6%
